Assays:
Format in all cases: functional
MCF7 = experiment: Growth inhibition of human MCF7 cells after 48 hrs by sulforhodamine B assay; settings: MCF7, 48 h; for CC50: read-out: pLC50 (the source's name) (converted); for TGI: read-out: pTGI (converted)
Procedure, shortened: (§1)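 NCI 60-human-tumor-cell-line panel, with compounds tested over a 5-log dose range. Values are taken from dose-response curves as log10 molar concentrations: GI50 is 50% net growth inhibition, TGI is total growth inhibition, and LC50 is 50% net cell death.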

UO-31 = experiment: Growth inhibition of human UO31 cells after 48 hrs by sulforhodamine B assay; settings: UO-31, 48 h; for CC50: read-out: pLC50 (the source's name) (converted); for TGI: read-out: pTGI (converted)
Procedure, shortened: (§2)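 Run in the NCI 60-human-tumour-cell-line panel, tested over a 5-log dose range. Dose–response curves gave three values per cell line, each as a log10 molar concentration: GI50 (50% inhibition of net cell growth), TGI (total inhibition of net growth) and LC50 (50% net cell death). The mean graph midpoint is the arithmetic mean over all lines, with insensitive lines entered at the highest concentration tested.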

SK-MEL-2 = experiment: Growth inhibition of human SK-MEL-2 cells after 48 hrs by sulforhodamine B assay; settings: SK-MEL-2, 48 h; for CC50: read-out: pLC50 (the source's name) (converted); for TGI: read-out: pTGI (converted); procedure, shortened: as §1
HL-60(TB) = experiment: Growth inhibition of human HL-60(TB) cells after 48 hrs by sulforhodamine B assay; settings: HL-60, 48 h; for TGI: read-out: pTGI (converted)
Procedure, shortened: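 Tested only on compounds active in a three-line prescreen, in the NCI 60-human-tumour-cell-line panel over a 5-log dose range. Values come from dose–response curves as log10 molar GI50, the concentration inhibiting 50% net cell growth. Log10 TGI (total growth inhibition) and log10 LC50 (50% net cell death) were derived too. Mean graph midpoints include insensitive lines at the highest concentration tested.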

EKVX = experiment: Growth inhibition of human EKVX cells after 48 hrs by sulforhodamine B assay; settings: for TGI: read-out: pTGI (converted); procedure, shortened: as §1
SR = experiment: Growth inhibition of human SR cells after 48 hrs by sulforhodamine B assay; settings: for TGI: read-out: pTGI (converted); procedure, shortened: as §2
OVCAR-3 = experiment: Growth inhibition of human OVCAR-3 cells after 48 hrs by sulforhodamine B assay; settings: OVCAR-3, 48 h; for CC50: read-out: pLC50 (the source's name) (converted); for TGI: read-out: pTGI (converted); procedure, shortened: as §1
KM12 = experiment: Growth inhibition of human KM12 cells after 48 hrs by sulforhodamine B assay; settings: KM12, 48 h; for TGI: read-out: pTGI (converted); procedure, shortened: as §1
BT-549 = experiment: Growth inhibition of human BT549 cells after 48 hrs by sulforhodamine B assay; settings: BT-549, 48 h; for CC50: read-out: pLC50 (the source's name) (converted); for TGI: read-out: pTGI (converted); procedure, shortened: as §1
SF-539 = experiment: Growth inhibition of human SF539 cells after 48 hrs by sulforhodamine B assay; settings: SF-539, 48 h; for TGI: read-out: pTGI (converted); procedure, shortened: as §1
HCT-15 = experiment: Growth inhibition of human HCT15 cells after 48 hrs by sulforhodamine B assay; settings: HCT-15, 48 h; for TGI: read-out: pTGI (converted); procedure, shortened: as §1
A498 = experiment: Growth inhibition of human A498 cells after 48 hrs by sulforhodamine B assay; settings: A498, 48 h; procedure, shortened: as §1
HOP-62 = experiment: Growth inhibition of human HOP62 cells after 48 hrs by sulforhodamine B assay; settings: HOP-62, 48 h; for TGI: read-out: pTGI (converted); procedure, shortened: as §1
ACHN = experiment: Growth inhibition of human ACHN cells after 48 hrs by sulforhodamine B assay; settings: for CC50: read-out: pLC50 (the source's name) (converted); for TGI: read-out: pTGI (converted)
SK-OV-3 = experiment: Growth inhibition of human SKOV3 cells after 48 hrs by sulforhodamine B assay; settings: SK-OV-3, 48 h; for CC50: read-out: pLC50 (the source's name) (converted); for TGI: read-out: pTGI (converted); procedure, shortened: as §1
UACC-62 = experiment: Growth inhibition of human UACC62 cells after 48 hrs by sulforhodamine B assay; settings: UACC-62, 48 h; for CC50: read-out: pLC50 (the source's name) (converted); for TGI: read-out: pTGI (converted); procedure, shortened: as §2
NCI-H23 = experiment: Growth inhibition of human NCI-H23 cells after 48 hrs by sulforhodamine B assay; settings: NCI-H23, 48 h; for TGI: read-out: pTGI (converted); procedure, shortened: as §1
SNB-75 = experiment: Growth inhibition of human SNB75 cells after 48 hrs by sulforhodamine B assay; settings: SNB-75, 48 h; for TGI: read-out: pTGI (converted); procedure, shortened: as §2
HT-29 = experiment: Growth inhibition of human HT-29 cells after 48 hrs by sulforhodamine B assay; settings: HT-29, 48 h; for TGI: read-out: pTGI (converted); procedure, shortened: as §1
NCI-H460 = experiment: Growth inhibition of human NCI-H460 cells after 48 hrs by sulforhodamine B assay; settings: NCI-H460, 48 h; for TGI: read-out: pTGI (converted); procedure, shortened: as §1
[1] = Growth inhibition of human […] cells after 48 hrs by sulforhodamine B assay; settings: for TGI: read-out: pTGI (converted); procedure, shortened: as §1
NCI-H226 = experiment: Growth inhibition of human NCI-H226 cells after 48 hrs by sulforhodamine B assay; settings: NCI-H226, 48 h; for TGI: read-out: pTGI (converted); procedure, shortened: as §1
SF-268 = experiment: Anticancer activity against human SF268 cells assessed as cell growth at 100 uM after 48 hrs by sulforhodamine B assay; settings: SF-268, 48 h, read-out: Activity
SNB-19 = experiment: Growth inhibition of human SNB19 cells after 48 hrs by sulforhodamine B assay; settings: SNB-19, 48 h; for TGI: read-out: pTGI (converted); procedure, shortened: as §2
HOP-92 = experiment: Growth inhibition of human HOP92 cells after 48 hrs by sulforhodamine B assay; settings: HOP-92, 48 h; for TGI: read-out: pTGI (converted); procedure, shortened: as §1
UACC-257 = experiment: Growth inhibition of human UACC257 cells after 48 hrs by sulforhodamine B assay; settings: UACC-257, 48 h; for CC50: read-out: pLC50 (the source's name) (converted); for TGI: read-out: pTGI (converted); procedure, shortened: as §2

## Nc1cc(N)c2nc(-c3ccccc3)c(Sc3ccc(F)cc3)nc2c1
MCF7
  GI50: 20 µM
  CC50: > 100 µM
  TGI: 63.1 µM
UO-31
  GI50: > 100 µM
  CC50: > 100 µM
  TGI: > 100 µM
SK-MEL-2
  GI50: 38 µM
  CC50: > 100 µM
  TGI: > 100 µM
HL-60(TB)
  GI50: 38.9 µM
  LC50: > 100 µM
  TGI: > 100 µM
EKVX
  GI50: 20.4 µM
  LC50 (50% net cell kill): 83.2 µM
  TGI: 41.7 µM
SR
  GI50: 35.5 µM
  LC50 (concentration giving 50% net cell death): > 100 µM
  TGI: > 100 µM
OVCAR-3
  GI50: 16.2 µM
  CC50: 69.2 µM
  TGI: 33.9 µM
KM12
  GI50: 20.9 µM
  LC50 (50% net cell kill): > 100 µM
  TGI: 49 µM
BT-549
  GI50: 21.9 µM
  CC50: 89.1 µM
  TGI: 43.7 µM
SF-539
  GI50: 21.4 µM
  LC50: 75.9 µM
  TGI: 39.8 µM
HCT-15
  GI50: 13.5 µM
  LC50: 56.2 µM
  TGI: 27.5 µM
A498
  GI50: > 100 µM
A498; read-out: pLC50 (the source's name) (converted)
  CC50: > 100 µM
A498; read-out: pTGI (converted)
  TGI: > 100 µM
HOP-62
  GI50: 16.6 µM
  LC50: 70.8 µM
  TGI: 34.7 µM
ACHN
  GI50: > 100 µM
  CC50: > 100 µM
  TGI: > 100 µM
SK-OV-3
  GI50: 15.8 µM
  CC50: 63.1 µM
  TGI: 31.6 µM
UACC-62
  GI50: 16.6 µM
  CC50: 60.3 µM
  TGI: 31.6 µM
NCI-H23
  GI50: 19.1 µM
  LC50 (50% net cell kill concentration): 81.3 µM
  TGI: 39.8 µM
SNB-75
  GI50: 20.9 µM
  LC50: > 100 µM
  TGI: 47.9 µM
HT-29
  GI50: 17.8 µM
  LC50: > 100 µM
  TGI: 45.7 µM
NCI-H460
  GI50: 21.9 µM
  LC50 (50% net cell kill): > 100 µM
  TGI: 66.1 µM
[1]
  GI50: 28.2 µM
  LC50: > 100 µM
  TGI: 81.3 µM
NCI-H226
  GI50: 19.1 µM
  LC50: > 100 µM
  TGI: 46.8 µM
SF-268
  growth at 100 µM: 0%
SNB-19
  GI50: 20 µM
  LC50: 87.1 µM
  TGI: 41.7 µM
HOP-92
  GI50: 22.9 µM
  LC50 (50% net cell death): > 100 µM
  TGI: 55 µM
UACC-257
  GI50: 16.6 µM
  CC50: 60.3 µM
  TGI: 31.6 µM

## Nc1cc(N)c2nc(-c3ccccc3)c(Oc3ccc(F)cc3)nc2c1
MCF7
  GI50: 20.4 µM
  CC50: > 100 µM
  TGI: > 100 µM
UO-31
  GI50: 13.5 µM
  CC50: > 100 µM
  TGI: 45.7 µM
SK-MEL-2
  GI50: 42.7 µM
  CC50: > 100 µM
  TGI: > 100 µM
HL-60(TB)
  GI50: 18.6 µM
  LC50: > 100 µM
  TGI: 64.6 µM
EKVX
  GI50: 14.8 µM
  LC50 (50% net cell kill): 77.6 µM
  TGI: 33.9 µM
SR
  GI50: 8.13 µM
  LC50 (concentration giving 50% net cell death): > 100 µM
  TGI: > 100 µM
OVCAR-3
  GI50: 15.5 µM
  CC50: > 100 µM
  TGI: 41.7 µM
KM12
  GI50: 14.5 µM
  LC50 (50% net cell kill): > 100 µM
  TGI: 40.7 µM
BT-549
  GI50: 15.1 µM
  CC50: 81.3 µM
  TGI: 34.7 µM
SF-539
  GI50: 18.2 µM
  LC50: 70.8 µM
  TGI: 35.5 µM
HCT-15
  GI50: 36.3 µM
  LC50: > 100 µM
  TGI: > 100 µM
HOP-62
  GI50: 21.4 µM
  LC50: > 100 µM
  TGI: 49 µM
ACHN
  GI50: 13.8 µM
  CC50: 81.3 µM
  TGI: 33.1 µM
SK-OV-3
  GI50: 20.9 µM
  CC50: 83.2 µM
  TGI: 41.7 µM
UACC-62
  GI50: 15.8 µM
  CC50: 69.2 µM
  TGI: 33.1 µM
NCI-H23
  GI50: 20.9 µM
  LC50 (50% net cell kill concentration): 77.6 µM
  TGI: 39.8 µM
SNB-75
  GI50: 23.4 µM
  LC50: > 100 µM
  TGI: 49 µM
HT-29
  GI50: 22.9 µM
  LC50: > 100 µM
  TGI: 51.3 µM
NCI-H460
  GI50: 39.8 µM
  LC50 (50% net cell kill): > 100 µM
  TGI: > 100 µM
[1]
  GI50: 12.3 µM
  LC50: > 100 µM
  TGI: 46.8 µM
NCI-H226
  GI50: 20.4 µM
  LC50: > 100 µM
  TGI: 49 µM
SF-268
  growth at 100 µM: 6%
SNB-19
  GI50: 17.4 µM
  LC50: 66.1 µM
  TGI: 33.9 µM
HOP-92
  GI50: 12.3 µM
  LC50 (50% net cell death): 72.4 µM
  TGI: 29.5 µM
UACC-257
  GI50: 23.4 µM
  CC50: 77.6 µM
  TGI: 42.7 µM

From ChEMBL document CHEMBL1137710, “Synthesis and in vitro antitumor activity of new quinoxaline derivatives” (2009)
